Reference: ChEMBL document CHEMBL1629657, “In vitro antimicrobial activity of a new cephalosporin, ceftaroline, and determination of quality control ranges for MIC testing” (2009)

Experiments:
Format in all cases: functional
Providencia stuartii = experiment: Antimicrobial activity against Proteus stuartii by broth microdilution method
Method in brief: (§1)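 Clinical isolates were tested by CLSI broth microdilution in unsupplemented cation-adjusted Mueller-Hinton broth. The read-out was the MIC, reported as MIC90 (μg/ml) per species or phenotypic group. Ceftriaxone, levofloxacin and imipenem were run in parallel as comparators.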

Proteus vulgaris = experiment: Antimicrobial activity against Proteus vulgaris by broth microdilution method; method in brief: as §1
Serratia marcescens = experiment: Antimicrobial activity against Serratia marcescens by broth microdilution method; method in brief: as §1
Shigella sp. = experiment: Antimicrobial activity against Shigella spp. by broth microdilution method; method in brief: as §1
Salmonella sp. = experiment: Antimicrobial activity against Salmonella spp. by broth microdilution method; method in brief: as §1
Burkholderia cepacia = experiment: Antimicrobial activity against Burkholderia cepacia by broth microdilution method; method in brief: as §1
Pseudomonas aeruginosa [1] = experiment: Antimicrobial activity against Pseudomonas aeruginosa by broth microdilution method; method in brief: as §1
Pseudomonas aeruginosa [2] = experiment: Antimicrobial activity against multidrug resistant Pseudomonas aeruginosa by broth microdilution method
Method in brief: (§2)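 Isolates of the stated resistance phenotype were tested by CLSI broth microdilution in unsupplemented cation-adjusted Mueller-Hinton broth. Ceftaroline was compared with ceftriaxone, levofloxacin and imipenem. Activity was expressed as MICs (MIC90 in μg/ml).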

[3] = test system: Stenotrophomonas maltophilia; experiment: Antimicrobial activity against Stenotrophomonas maltophilia by broth microdilution method; method in brief: as §1
Moraxella catarrhalis = experiment: Antimicrobial activity against Moraxella catarrhalis by broth microdilution method; method in brief: as §1
Haemophilus influenzae [4] = experiment: Antimicrobial activity against beta-lactamase-negative Haemophilus influenzae by broth microdilution method
Method in brief: (§3)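 CLSI broth microdilution in Haemophilus test medium (cation-adjusted Mueller-Hinton base) against clinical H. influenzae isolates of the stated phenotype. Ceftaroline was compared with ceftriaxone, levofloxacin and imipenem. Activity was expressed as MICs (MIC90 in μg/ml).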

Haemophilus influenzae [5] = experiment: Antimicrobial activity against beta-lactamase-positive Haemophilus influenzae by broth microdilution method
Method in brief: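 H. influenzae isolates were tested by CLSI broth microdilution using Haemophilus test medium. The MIC was read and MIC90 (μg/ml) reported for the group. Ceftriaxone, levofloxacin and imipenem served as comparators.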

Haemophilus influenzae [6] = experiment: Antimicrobial activity against beta-lactamase-negative ampicillin resistant Haemophilus influenzae by broth microdilution method; method in brief: as §3
Staphylococcus aureus [7] = experiment: Antimicrobial activity against methicillin-resistant Staphylococcus aureus by broth microdilution method; method in brief: as §2
Staphylococcus aureus [8] = experiment: Antimicrobial activity against methicillin-susceptible Staphylococcus aureus by broth microdilution method; method in brief: as §1
Staphylococcus aureus [9] = experiment: Antimicrobial activity against vancomycin-intermediate Staphylococcus aureus by broth microdilution method; method in brief: as §1
Staphylococcus aureus [10] = experiment: Antimicrobial activity against vancomycin-resistant Staphylococcus aureus by broth microdilution method; method in brief: as §2
Staphylococcus [11] = experiment: Antimicrobial activity against methicillin-resistant coagulase-negative Staphylococcus by broth microdilution method; method in brief: as §2
Staphylococcus [12] = experiment: Antimicrobial activity against methicillin-susceptible coagulase-negative Staphylococcus by broth microdilution method; method in brief: as §1
Enterococcus faecalis [13] = experiment: Antimicrobial activity against Enterococcus faecalis by broth microdilution method; method in brief: as §1
Enterococcus faecalis [14] = experiment: Antimicrobial activity against vancomycin-susceptible Enterococcus faecalis by broth microdilution method; method in brief: as §1
Enterococcus faecium [15] = experiment: Antimicrobial activity against Enterococcus faecium by broth microdilution method; method in brief: as §1
Enterococcus faecium [16] = experiment: Antimicrobial activity against vancomycin-susceptible Enterococcus faecium by broth microdilution method; method in brief: as §1
Corynebacterium jeikeium = experiment: Antimicrobial activity against Corynebacterium jeikeium by broth microdilution method; method in brief: as §1
Listeria monocytogenes = experiment: Antimicrobial activity against Listeria monocytogenes by broth microdilution method; method in brief: as §1
Streptococcus agalactiae = experiment: Antimicrobial activity against Streptococcus agalactiae by broth microdilution method
Method in brief: (§4)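 Streptococcal isolates were tested by CLSI broth microdilution in cation-adjusted Mueller-Hinton broth supplemented with 3% lysed horse blood. The read-out was the MIC, with MIC90 (μg/ml) reported per group. Ceftriaxone, levofloxacin and imipenem served as comparators.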

Streptococcus pneumoniae [17] = experiment: Antimicrobial activity against levofloxacin-resistant Streptococcus pneumoniae by broth microdilution method
Method in brief: (§5)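 CLSI broth microdilution in cation-adjusted Mueller-Hinton broth with 3% lysed horse blood, against streptococcal clinical isolates of the stated phenotype. Ceftaroline was compared with ceftriaxone, levofloxacin and imipenem. Activity was expressed as MICs (MIC90 in μg/ml).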

Streptococcus pneumoniae [18] = experiment: Antimicrobial activity against penicillin-resistant Streptococcus pneumoniae by broth microdilution method; method in brief: as §5
Streptococcus pneumoniae [19] = experiment: Antimicrobial activity against penicillin-intermediate Streptococcus pneumoniae by broth microdilution method; method in brief: as §5
Streptococcus pneumoniae [20] = experiment: Antimicrobial activity against penicillin-susceptible Streptococcus pneumoniae by broth microdilution method; method in brief: as §4
Streptococcus pyogenes [21] = experiment: Antimicrobial activity against macrolide-resistant Streptococcus pyogenes by broth microdilution method; method in brief: as §5
Streptococcus pyogenes [22] = experiment: Antimicrobial activity against macrolide-susceptible Streptococcus pyogenes by broth microdilution method; method in brief: as §5
Streptococcus viridans = experiment: Antimicrobial activity against Streptococcus viridans group clinical isolate by broth microdilution method; method in brief: as §4
Klebsiella aerogenes = experiment: Antimicrobial activity against ESBL-negative Enterobacter aerogenes by broth microdilution method; method in brief: as §1
Enterobacter cloacae = experiment: Antimicrobial activity against ESBL-negative Enterobacter cloacae by broth microdilution method; method in brief: as §1
Escherichia coli [23] = experiment: Antimicrobial activity against ESBL-negative Escherichia coli by broth microdilution method; method in brief: as §1
Escherichia coli [24] = experiment: Antimicrobial activity against ESBL-positive Escherichia coli by broth microdilution method; method in brief: as §1
Klebsiella pneumoniae [25] = experiment: Antimicrobial activity against ESBL-negative Klebsiella pneumoniae by broth microdilution method; method in brief: as §1
Klebsiella pneumoniae [26] = experiment: Antimicrobial activity against ESBL-positive Klebsiella pneumoniae by broth microdilution method; method in brief: as §1
Morganella morganii = experiment: Antimicrobial activity against Morganella morganii by broth microdilution method; method in brief: as §1
Proteus mirabilis = experiment: Antimicrobial activity against Proteus mirabilis by broth microdilution method; method in brief: as §1
Providencia rettgeri = experiment: Antimicrobial activity against Proteus rettgeri by broth microdilution method; method in brief: as §1

For `C[C@H]1COc2c(N3CCN(C)CC3)c(F)cc3c(=O)c(C(=O)O)cn1c23.C[C@H]1COc2c(N3CCN(C)CC3)c(F)cc3c(=O)c(C(=O)O)cn1c23.O` [LEVOFLOXACIN], the MIC50 (Providencia stuartii) was 0.12 µg/mL, the MIC90 (Providencia stuartii) was > 32 µg/mL and the MIC50 (Proteus vulgaris) was 0.03 µg/mL. For the same compound, the MIC90 (Proteus vulgaris) was 0.06 µg/mL, the MIC50 (Serratia marcescens) was 0.12 µg/mL and the MIC90 (Serratia marcescens) was 0.25 µg/mL. It also gave an MIC50 (Shigella sp.) of 0.03 µg/mL, an MIC90 (Shigella sp.) of 0.06 µg/mL and an MIC (Salmonella sp.) of 0.03 µg/mL. The MIC50 (Salmonella sp.) was 0.03 µg/mL, the MIC90 (Salmonella sp.) was 0.06 µg/mL and the MIC50 (Burkholderia cepacia) was 1 µg/mL. For the same compound, the MIC90 (Burkholderia cepacia) was 32 µg/mL, the MIC50 (Pseudomonas aeruginosa [1]) was 2 µg/mL and the MIC90 (Pseudomonas aeruginosa [1]) was > 32 µg/mL. For the same compound, the MIC50 (Pseudomonas aeruginosa [2]) was 32 µg/mL, the MIC50 [3] was 1 µg/mL and the MIC90 [3] was 16 µg/mL. It also gave an MIC50 (Moraxella catarrhalis) of 0.03 µg/mL, an MIC90 (Moraxella catarrhalis) of 0.03 µg/mL and an MIC50 (Haemophilus influenzae [4]) of 0.03 µg/mL. For the same compound, the MIC90 (Haemophilus influenzae [4]) was 0.03 µg/mL, the MIC50 (Haemophilus influenzae [5]) was 0.03 µg/mL and the MIC90 (Haemophilus influenzae [5]) was 0.03 µg/mL. The MIC50 (Haemophilus influenzae [6]) was 0.03 µg/mL, the MIC90 (Haemophilus influenzae [6]) was 0.06 µg/mL and the MIC50 (Staphylococcus aureus [7]) was 8 µg/mL. The MIC90 (Staphylococcus aureus [7]) was > 32 µg/mL, the MIC50 (Staphylococcus aureus [8]) was 0.25 µg/mL and the MIC90 (Staphylococcus aureus [8]) was 8 µg/mL. For the same compound, the MIC50 (Staphylococcus aureus [9]) was 16 µg/mL, the MIC90 (Staphylococcus aureus [9]) was 32 µg/mL and the MIC (Staphylococcus aureus [10]) was 16 µg/mL. The MIC50 (Staphylococcus [11]) was 8 µg/mL, the MIC90 (Staphylococcus [11]) was > 32 µg/mL and the MIC50 (Staphylococcus [12]) was 0.25 µg/mL. The MIC90 (Staphylococcus [12]) was 16 µg/mL, the MIC50 (Enterococcus faecalis [13]) was 1 µg/mL and the MIC90 (Enterococcus faecalis [13]) was 32 µg/mL. The MIC (Enterococcus faecalis [14]) was 1 µg/mL, the MIC50 (Enterococcus faecalis [14]) was 1 µg/mL and the MIC90 (Enterococcus faecalis [14]) was > 32 µg/mL. For the same compound, the MIC50 (Enterococcus faecium [15]) was > 32 µg/mL, the MIC90 (Enterococcus faecium [15]) was > 32 µg/mL and the MIC50 (Enterococcus faecium [16]) was 2 µg/mL. For the same compound, the MIC90 (Enterococcus faecium [16]) was > 32 µg/mL, the MIC50 (Corynebacterium jeikeium) was > 32 µg/mL and the MIC90 (Corynebacterium jeikeium) was > 32 µg/mL. It also gave an MIC (Listeria monocytogenes) of 1 µg/mL, an MIC50 (Listeria monocytogenes) of 1 µg/mL and an MIC90 (Listeria monocytogenes) of 1 µg/mL. For the same compound, the MIC50 (Streptococcus agalactiae) was 1 µg/mL, the MIC90 (Streptococcus agalactiae) was 1 µg/mL and the MIC50 (Streptococcus pneumoniae [17]) was 16 µg/mL. For the same compound, the MIC90 (Streptococcus pneumoniae [17]) was > 32 µg/mL, the MIC50 (Streptococcus pneumoniae [18]) was 1 µg/mL and the MIC90 (Streptococcus pneumoniae [18]) was 1 µg/mL. The MIC50 (Streptococcus pneumoniae [19]) was 1 µg/mL, the MIC90 (Streptococcus pneumoniae [19]) was 1 µg/mL and the MIC50 (Streptococcus pneumoniae [20]) was 1 µg/mL. For the same compound, the MIC90 (Streptococcus pneumoniae [20]) was 2 µg/mL, the MIC (Streptococcus pyogenes [21]) was 0.5 µg/mL and the MIC50 (Streptococcus pyogenes [21]) was 0.5 µg/mL. The MIC90 (Streptococcus pyogenes [21]) was 0.5 µg/mL, the MIC50 (Streptococcus pyogenes [22]) was 0.5 µg/mL and the MIC90 (Streptococcus pyogenes [22]) was 2 µg/mL. For the same compound, the MIC50 (Streptococcus viridans) was 1 µg/mL, the MIC90 (Streptococcus viridans) was 2 µg/mL and the MIC50 (Klebsiella aerogenes) was 0.06 µg/mL. For the same compound, the MIC90 (Klebsiella aerogenes) was 0.5 µg/mL, the MIC50 (Enterobacter cloacae) was 0.03 µg/mL and the MIC90 (Enterobacter cloacae) was 0.06 µg/mL. It also gave an MIC50 (Escherichia coli [23]) of 0.03 µg/mL, an MIC90 (Escherichia coli [23]) of 0.25 µg/mL and an MIC50 (Escherichia coli [24]) of 0.25 µg/mL. The MIC90 (Escherichia coli [24]) was 32 µg/mL, the MIC50 (Klebsiella pneumoniae [25]) was 0.06 µg/mL and the MIC90 (Klebsiella pneumoniae [25]) was 0.5 µg/mL. The MIC50 (Klebsiella pneumoniae [26]) was 0.5 µg/mL, the MIC90 (Klebsiella pneumoniae [26]) was 8 µg/mL and the MIC50 (Morganella morganii) was 0.06 µg/mL. The MIC90 (Morganella morganii) was 8 µg/mL, the MIC (Proteus mirabilis) was 0.03 µg/mL and the MIC50 (Proteus mirabilis) was 0.03 µg/mL. The MIC90 (Proteus mirabilis) was 0.25 µg/mL, the MIC50 (Providencia rettgeri) was 0.12 µg/mL and the MIC90 (Providencia rettgeri) was > 32 µg/mL.
